Results: ChEMBL document CHEMBL4145444, “Investigating the structure-activity relationships of N'-[(5-nitrofuran-2-yl) methylene] substituted hydrazides against Trypanosoma cruzi to design novel active compounds” (Eur J Med Chem, 2018)
Active and inactive are the calls of the source. No cut-off for these calls is given here.

Key:
[1] = Selectivity index, ratio of CC50 for cytotoxicity against human U2OS cells to IC50 for Trypanosoma cruzi Y Tc2 amastigotes infected in human U2OS cells; type: toxicity, cell-based; settings: read-out: Ratio CC50/IC50
Summary of the method: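 Ratio of U2OS CC50 to Y-strain amastigote IC50, both from the same 72 h Draq5-stained HCS assay in infected U2OS cells (2-fold series up to 200 μM, 1% DMSO).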

Trypanosoma cruzi [2] = assay: Antitrypanosomal activity against Trypanosoma cruzi Y Tc2 amastigotes infected in human U2OS cells after 72 hrs by Draq5 staining based HCS analysis; type: functional, organism-based
Summary of the method: (§1)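 U2OS cells (700/well, high-glucose DME, 10% FBS) seeded and incubated 24 h. Then infected with 2,800 Y-strain trypomastigotes harvested from LLC-MK2 cells. On day 3, 14-point 2-fold dilutions added, top 200 μM, 1% DMSO, 72 h. Fixed in 4% PFA, Draq5 stained, imaged at 20x. Infection ratio normalized to DMSO-mock infected and uninfected controls. IC50 by sigmoidal variable-slope fit. Doublets, duplicate experiments.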

[3] = Cytotoxicity against human U2OS cells assessed as reduction in cell viability; type: cell-based
Trypanosoma cruzi [4] = assay: Potency index, ratio of benznidazole IC50 to compound IC50 for antitrypanosomal activity against Trypanosoma cruzi Y Tc2 amastigotes infected in human U2OS cells; type: functional
Trypanosoma cruzi [5] = assay: Antitrypanosomal activity against Trypanosoma cruzi Colombiana Tc1 trypamastigotes infected in monkey LLC-MK2 cells assessed as inhibition of parasite viability by measuring motility at 1 uM after 20 hrs by light microscopic method relative to control; type: functional; settings: LLC-MK2, 20 h
Summary of the method: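 Colombiana trypomastigotes, centrifuged at 7,000 rpm at 4 °C, resuspended at 10^6/mL in DME with 2% FCS. Exposed to 1 μM compound, 0.5% DMSO final, 20 h at 37 °C, 5% CO2. Viability judged by motility under light microscope. Live parasites counted in a Neubauer chamber. % inhibition relative to drug-free control. Two independent experiments.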

Trypanosoma cruzi [6] = assay: Antitrypanosomal activity Trypanosoma cruzi Y Tc2 epimastigotes measured after 72 hrs; type: functional, organism-based; settings: for IC50: Trypanosoma cruzi, Y, 72 h
Summary of the method: (§2)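 Exponentially growing epimastigotes (1.0*10^7 parasites/mL) cultured in LIT-FCS medium with compound from 0.4 to 300.0 µM, added from DMSO stock (DMSO ≤1.0%), 72 h at 28 °C. Viable parasites read by absorbance at 562 nm. PGI computed against untreated culture after subtracting compound/medium blanks. IC50 from sigmoid dose-response fit using at least six concentrations. Triplicates, at least two independent experiments.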

Trypanosoma cruzi [7] = assay: Antitrypanosomal activity Trypanosoma cruzi Bug 2149 cl10 Tc5 epimastigotes measured after 72 hrs; type: functional, organism-based; settings: for IC50: Trypanosoma cruzi, Bug 2149 cl10, CL1-0, 72 h
Summary of the method: as §2, with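 “°C.” for “°C. Viable parasites read by absorbance at 562 nm.”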

Trypanosoma cruzi [8] = assay: Antitrypanosomal activity against Trypanosoma cruzi Colombiana Tc1 epimastigotes measured after 72 hrs; type: functional, organism-based; settings: for IC50: Trypanosoma cruzi, Colombiana, 72 h; summary of the method: as §2
Trypanosoma cruzi [9] = assay: Antitrypanosomal activity against Trypanosoma cruzi Silvio X10 cl1 Tc1 epimastigotes measured after 72 hrs; type: functional, organism-based; settings: for IC50: Trypanosoma cruzi, Silvio X10 cl1, 72 h
Summary of the method: as §2, with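 “°C.” for “°C. Viable parasites read by absorbance at 562 nm.”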

Trypanosoma cruzi [10] = assay: Antitrypanosomal activity against Trypanosoma cruzi Y Tc2 amastigotes infected in human U2OS cells up to 200 uM after 72 hrs by Draq5 staining based HCS analysis relative to control; type: functional; summary of the method: as §1
Trypanosoma cruzi [11] = assay: Potency index, ratio of benznidazole IC50 to compound IC50 for antitrypanosomal activity against Trypanosoma cruzi Colombiana Tc1 epimastigotes; type: functional
Trypanosoma cruzi [12] = assay: Antitrypanosomal activity against Trypanosoma cruzi Y Tc2 amastigotes infected in human U2OS cells at 1.56 uM after 72 hrs by Draq5 staining based HCS analysis; type: functional, organism-based
U2OS = assay: Cytotoxicity against human U2OS cells assessed as effect on cell morphology at 1.56 uM after 72 hrs by HCS analysis; type: cell-based
Trypanosoma cruzi [13] = assay: Antitrypanosomal activity against Trypanosoma cruzi Y Tc2 amastigotes infected in human U2OS cells at 0.39 uM after 72 hrs by Draq5 staining based HCS analysis; type: functional, organism-based

SMILES	selectivity ratio [1]	IC50 (Trypanosoma cruzi [2])	CC50 [3]	Ratio IC50 (Trypanosoma cruzi [4])	inhibition at 1 µM (Trypanosoma cruzi [5])	log1/IC50 (Trypanosoma cruzi [6])	IC50 (Trypanosoma cruzi [6])	log1/IC50 (Trypanosoma cruzi [7])	IC50 (Trypanosoma cruzi [7])	log1/IC50 (Trypanosoma cruzi [8])	IC50 (Trypanosoma cruzi [8])	log1/IC50 (Trypanosoma cruzi [9])	IC50 (Trypanosoma cruzi [9])	Emax (Trypanosoma cruzi [10])	Ratio IC50 (Trypanosoma cruzi [11])	Activity (Trypanosoma cruzi [12])	Activity (U2OS)	Activity (Trypanosoma cruzi [13])
CCCCCc1ccc(C(=O)N/N=C/c2ccc([N+](=O)[O-])o2)cc1	> 208	960 nM	> 200000 nM	70	98.5%	5.59	2550 nM	5.7	1990 nM	5.75	1760 nM	5.42	3770 nM	104%	–	–	–	–
CC1CS(=O)(=O)CCN1/N=C/c1ccc([N+](=O)[O-])o1 (stereo unspecified) [NIFURTIMOX]	16.4	5180 nM	85200 nM	–	7.3%	4.89	–	5.14	–	5	9930 nM	5.22	–	96.6%	–	–	–	–
CCOC(=O)N/N=C/c1ccc([N+](=O)[O-])o1	–	–	–	–	–	5.03	9280 nM	5.16	6920 nM	5.15	7070 nM	4.95	11300 nM	–	25 - 30	–	–	–
CCCCCC1CCC(C(=O)N/N=C/c2ccc([N+](=O)[O-])o2)CC1 (stereo unspecified)	> 120	1660 nM	> 200000 nM	–	98.5%	5.6	2500 nM	5.9	1270 nM	5.83	1470 nM	5.64	2300 nM	103%	–	–	–	–
CCCCCCCOc1ccc(C(=O)N/N=C/c2ccc([N+](=O)[O-])o2)cc1	> 227	880 nM	> 200000 nM	70	98.5%	5.83	1470 nM	6.07	850 nM	5.96	1090 nM	5.7	1990 nM	98.3%	–	–	–	–
CCCCCCCc1ccc(C(=O)N/N=C/c2ccc([N+](=O)[O-])o2)cc1	> 244	820 nM	> 200000 nM	70	98.5%	5.86	1370 nM	6.17	670 nM	5.98	1050 nM	5.7	1980 nM	103%	–	Active	Non-Toxic	inactive
CCCCNc1ccc(C(=O)N/N=C/c2ccc([N+](=O)[O-])o2)cc1	34.4	350 nM	12000 nM	–	–	5.47	–	5.35	–	5.4	3940 nM	5.36	–	102%	–	–	–	–
